Data set [1] addresses T1, ATP-dependent translocase ABCB1 (Homo sapiens, UniProt P08183). In words: Inhibition of MDR1 in human primary glioblastoma stem cells assessed as increase in doxorubicin-induced reduction in cell viability at 1 uM after 72 hrs by ATPlite luminescence assay. A digest of the protocol:
(§1)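 Primary glioblastoma or mesothelioma differentiated and stem cells incubated 72 h with medium, 5 µM doxorubicin, 10 nM compound or 1 µM elacridar, alone or combined (DMSO 1% v/v). Viability by ATPlite luminescence as % of untreated RLU. Quadruplicates, n=3, mean ± SEM, one-way ANOVA.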

For data set [2], the species on record is Homo sapiens. In words: Potentiation of doxorubicin-induced cytotoxicity in human differentiated primary glioblastoma cells assessed as increase in doxorubicin-induced reduction in cell viability at 1 uM after 24 hrs by LDH release assay. It is filed as functional, cell-based. A general note: Release of lactate dehydrogenase indicates damage to the cell membrane.

The species named for data set [3] is Homo sapiens. In words: Induction of intracellular doxorubicin accumulation in human differentiated primary glioblastoma cells at 10 to 10000 nM after 3 hrs by spectrofluorimetric analysis. It is filed as functional, cell-based. The method, boiled down:
(§2)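 Differentiated or stem cells from primary glioblastoma or mesothelioma of 3 patients (stem cells used within passage 6). Incubated 3 h with 5 µM doxorubicin, alone or with compound (DMSO 1% v/v). Washed, lysed in ethanol/0.3 N HCl, doxorubicin fluorescence read at ex 475/em 553 nm and expressed as nmol/mg cell protein via calibration curve. Duplicates, n=3, mean ± SEM.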

The target in data set [4] is T1, ATP-dependent translocase ABCB1. In words: Inhibition of MDR1 in human primary mesothelioma stem cells assessed as increase in doxorubicin-induced reduction in cell viability at 1 uM after 24 hrs by LDH release assay.
The target is the same in data set [5]. In words: Inhibition of MDR1 in human primary mesothelioma stem cells assessed as increase in doxorubicin-induced reduction in cell viability at 1 uM after 72 hrs by ATPlite luminescence assay. The method, boiled down:
as §1
On the technique in general: Cellular ATP, detected with luciferase, serves as a proxy for viable cell number.

For data set [6] the target is unchanged. In words: Inhibition of MDR1 in human primary glioblastoma stem cells assessed as increase in intracellular doxorubicin accumulation at 10 to 10000 nM after 3 hrs by spectrofluorimetric analysis. Format: cell-based. The method, boiled down:
as §2

The species entered for data set [7] is Homo sapiens. In words: Potentiation of doxorubicin-induced cytotoxicity in human differentiated primary mesothelioma stem cells assessed as increase in doxorubicin-induced reduction in cell viability at 1 uM after 24 hrs by LDH release assay. Format: functional, cell-based.
Data set [8] concerns the target T1, ATP-dependent translocase ABCB1. In words: Inhibition of MDR1 in human primary glioblastoma stem cells assessed as increase in doxorubicin-induced reduction in cell viability at 1 uM after 24 hrs by LDH release assay.
The species entered for data set [9] is Homo sapiens. In words: Potentiation of doxorubicin-induced cytotoxicity in human differentiated primary mesothelioma stem cells assessed as increase in doxorubicin-induced reduction in cell viability at 1 uM after 72 hrs by ATPlite luminescence assay. It is filed as functional, cell-based. The method, boiled down: as §1
The species named for data set [10] is Homo sapiens. In words: Induction of intracellular doxorubicin accumulation in human differentiated primary mesothelioma stem cells at 10 to 10000 nM after 3 hrs by spectrofluorimetric analysis. Format: functional, cell-based. The method, boiled down: as §2
The target in data set [11] is T1, ATP-dependent translocase ABCB1. In words: Inhibition of MDR1 in human primary mesothelioma stem cells assessed as increase in intracellular doxorubicin accumulation at 10 to 10000 nM after 3 hrs by spectrofluorimetric analysis. Format: cell-based. A digest of the protocol:
as §2

The species named for data set [12] is Homo sapiens. In words: Potentiation of doxorubicin-induced cytotoxicity in human differentiated primary glioblastoma cells assessed as increase in doxorubicin-induced reduction in cell viability at 1 uM after 72 hrs by ATPlite luminescence assay. Format: functional, cell-based. A digest of the protocol: as §1
The target in data set [13] is T1, ATP-dependent translocase ABCB1. In words: Inhibition of MDR1 in human primary mesothelioma stem cells assessed as increase in doxorubicin-induced reduction in cell viability at 10 nM after 24 hrs by LDH release assay. The conditions noted are these: 0.01 µM.
The species entered for data set [14] is Homo sapiens. In words: Induction of doxorubicin accumulation in P-gp knocked out human primary mesothelioma stem cells co-expressing CRISPR-Cas at 10 nM after 3 hrs by spectrofluorimetric analysis. Format: functional. A digest of the protocol:
(§3)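 Patient-derived glioblastoma (line 4, patient #2) or mesothelioma (line 5, patient #1) stem cells, untreated, scrambled CRISPR-Cas or P-gp CRISPR-Cas knockout. Incubated 3 h with 5 µM doxorubicin. Cells lysed in ethanol/0.3 N HCl and doxorubicin read fluorimetrically at ex 475/em 553 nm, converted to nmol/mg protein by calibration. Duplicates, n=3, mean ± SEM, one-way ANOVA.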

In data set [15] the target is T1, ATP-dependent translocase ABCB1. In words: Inhibition of MDR1 in human MSC assessed as increase in doxorubicin-induced cell toxicity at 10 nM after 24 hrs by LDH release assay. The conditions noted are these: 0.01 µM.
Data set [16] has as its target T2, Broad substrate specificity ATP-binding cassette transporter ABCG2 (Homo sapiens, UniProt Q9UNQ0).
T2 sequence (Q9UNQ0 whole entry): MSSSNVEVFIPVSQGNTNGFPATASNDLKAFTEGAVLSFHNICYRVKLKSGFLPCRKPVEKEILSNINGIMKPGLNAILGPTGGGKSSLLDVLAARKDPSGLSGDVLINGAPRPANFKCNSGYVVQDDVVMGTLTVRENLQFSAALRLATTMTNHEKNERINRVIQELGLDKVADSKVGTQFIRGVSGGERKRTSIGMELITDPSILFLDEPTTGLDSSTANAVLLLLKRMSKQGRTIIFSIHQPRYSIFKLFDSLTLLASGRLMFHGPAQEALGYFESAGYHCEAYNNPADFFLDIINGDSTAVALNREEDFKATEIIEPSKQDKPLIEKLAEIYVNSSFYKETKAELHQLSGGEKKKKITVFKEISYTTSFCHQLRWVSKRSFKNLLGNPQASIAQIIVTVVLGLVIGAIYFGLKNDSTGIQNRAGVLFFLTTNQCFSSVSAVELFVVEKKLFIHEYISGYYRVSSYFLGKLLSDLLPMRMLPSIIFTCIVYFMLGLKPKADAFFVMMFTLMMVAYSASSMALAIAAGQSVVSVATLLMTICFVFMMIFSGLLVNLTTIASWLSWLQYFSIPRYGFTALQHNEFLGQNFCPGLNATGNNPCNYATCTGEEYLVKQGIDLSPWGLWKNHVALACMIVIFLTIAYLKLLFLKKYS
In words: Inhibition of BCRP (unknown origin) expressed in MDCK cells assessed as reduction in Hoechst 33342 efflux preincubated for 30 mins followed by Hoechst 3334 addition measured after 30 mins by fluorescence assay. It is filed as cell-based. The conditions noted are these: mdck. The method, boiled down: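 MDCK-BCRP monolayers (30,000 cells/well, confluent overnight) preincubated 30 min at 37 °C with compound (0.1–100 µM final). Hoechst 33342 then added (8 µM final) for 30 min. Cells fixed 20 min in 4% PFA, washed with ice-cold PBS and read at ex 340/em 485 nm. EC50 fitted from % fluorescence increase over basal vs log dose. Mean ± SEM, three experiments in triplicate.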

Data set [17] can be described thus: Cytotoxicity against human MSC at 10 nM after 24 hrs by LDH release assay. The conditions noted are these: 0.01 µM.
Data set [18] concerns the target T1, ATP-dependent translocase ABCB1. In words: Inhibition of MDR1 (unknown origin) expressed in MDCK1 cells assessed as potentiation of doxorubicin-induced decrease in cell proliferation at 1 uM administered alone on day 2 followed by drug addition day 3 along with doxorubicin addition by MTT assay. It is filed as cell-based. The method, boiled down:
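MDCK-MDR1 cells, 10000/well. On day 2, compound alone at 10 nM, 100 nM or 1 µM. On day 3, medium replaced with compound alone or with 10 µM doxorubicin; 48 h assay. MTT 0.5 mg/mL for 3–4 h at 37 °C, formazan dissolved in DMSO/EtOH 1:1, absorbance read at 570/630 nm. Solvent 1% v/v DMSO. Mean ± SEM, two experiments in triplicate; one-way ANOVA.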
(Tetrazolium assays rely on reduction of a dye to a coloured formazan, in cell work by metabolically active cells.)

Data set [19] has the same target. In words: Inhibition of MDR1 in human GSC assessed as increase in doxorubicin-induced cell toxicity at 10 nM after 24 hrs by LDH release assay. Conditions: 0.01 µM.
Data set [20] has as its target Multidrug resistance-associated protein 1 (Homo sapiens, UniProt P33527). In words: Inhibition of MRP1 (unknown origin) expressed in MDCK cells assessed as increase in calcein-AM accumulation incubated for 30 mins by calcein-AM dye based fluorescence assay. Format: cell-based. The method, boiled down: (§4)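 MDCK-MDR1 or MDCK-MRP1 cells seeded at 30,000/well and grown to confluence overnight. Compound (0.1–100 µM final, in medium) incubated 30 min at 37 °C, then calcein-AM added (2.5 µM final) for 30 min. Cells washed with ice-cold PBS and read at ex 485/em 535 nm. EC50 fitted from % fluorescence increase over untreated vs log dose. Mean ± SEM, three experiments in triplicate.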

Data set [21] deals with MDR1 (ABCB1, P-glycoprotein) (Homo sapiens, UniProt P08183). In words: Activity at MDR1 in human Caco2 cells assessed as efflux ratio of apparent permeability from basolateral to apical side over apical to basolateral side. Conditions: Caco-2. It is filed as cell-based. A digest of the protocol: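 Caco-2 cells grown 21 days on filter inserts, then washed with HBSS and equilibrated 30 min at 37 °C. Compound at 100 µM added to the donor side and incubated 120 min at 37 °C. Papp in nm/s calculated as (VA/Area) × ([drug]acceptor/[drug]initial)/time, membrane area 0.11 cm2. BA/AB ratio from two independent experiments.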
MDR1 (ABCB1, P-glycoprotein), sequence (P08183 whole entry): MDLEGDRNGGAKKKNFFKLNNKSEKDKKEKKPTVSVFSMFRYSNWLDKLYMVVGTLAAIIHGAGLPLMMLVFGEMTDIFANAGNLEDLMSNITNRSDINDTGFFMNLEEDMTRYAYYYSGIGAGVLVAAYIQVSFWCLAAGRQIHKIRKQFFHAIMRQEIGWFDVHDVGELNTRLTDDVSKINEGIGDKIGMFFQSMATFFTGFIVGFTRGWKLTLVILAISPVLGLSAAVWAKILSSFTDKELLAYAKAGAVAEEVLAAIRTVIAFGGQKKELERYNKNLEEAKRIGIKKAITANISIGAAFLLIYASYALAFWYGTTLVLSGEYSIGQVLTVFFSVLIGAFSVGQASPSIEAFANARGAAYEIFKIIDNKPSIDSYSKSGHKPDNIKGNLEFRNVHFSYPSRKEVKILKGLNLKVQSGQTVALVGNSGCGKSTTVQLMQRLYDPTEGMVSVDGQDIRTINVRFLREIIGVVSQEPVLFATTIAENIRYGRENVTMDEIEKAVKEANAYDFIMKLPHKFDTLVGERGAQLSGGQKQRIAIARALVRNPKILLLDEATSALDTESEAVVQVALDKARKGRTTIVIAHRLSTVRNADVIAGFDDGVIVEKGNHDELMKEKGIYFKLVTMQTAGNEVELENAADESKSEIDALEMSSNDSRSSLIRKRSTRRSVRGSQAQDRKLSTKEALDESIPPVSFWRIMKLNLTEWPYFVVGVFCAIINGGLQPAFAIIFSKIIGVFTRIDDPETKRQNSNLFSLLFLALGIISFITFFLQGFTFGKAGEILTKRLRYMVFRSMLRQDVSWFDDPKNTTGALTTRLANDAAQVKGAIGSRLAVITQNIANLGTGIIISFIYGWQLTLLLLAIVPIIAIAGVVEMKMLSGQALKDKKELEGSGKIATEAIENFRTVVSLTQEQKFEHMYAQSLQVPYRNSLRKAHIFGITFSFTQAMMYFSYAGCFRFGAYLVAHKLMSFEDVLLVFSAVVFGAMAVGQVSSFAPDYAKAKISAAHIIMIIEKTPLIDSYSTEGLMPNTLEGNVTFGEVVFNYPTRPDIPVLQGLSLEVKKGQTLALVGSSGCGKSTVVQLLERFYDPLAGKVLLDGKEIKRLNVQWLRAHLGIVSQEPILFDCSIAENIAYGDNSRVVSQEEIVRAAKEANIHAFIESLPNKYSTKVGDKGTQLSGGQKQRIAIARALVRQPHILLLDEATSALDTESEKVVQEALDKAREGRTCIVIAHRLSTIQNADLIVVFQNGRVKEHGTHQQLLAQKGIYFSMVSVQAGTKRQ

Data set [22] concerns the target T1, ATP-dependent translocase ABCB1. In words: Inhibition of MDR1 in human primary mesothelioma stem cells assessed as increase in doxorubicin-induced reduction in cell viability at 10 nM after 72 hrs by ATPlite luminescence assay. The conditions noted are these: 0.01 µM. A digest of the protocol:
as §1

The target is the same in data set [23]. In words: Inhibition of MDR1 in human primary glioblastoma stem cells assessed as increase in doxorubicin-induced reduction in cell viability at 10 nM after 24 hrs by LDH release assay. Conditions: 0.01 µM.
Data set [24] has the same target. In words: Inhibition of MDR1 in human primary glioblastoma stem cells assessed as increase in doxorubicin-induced reduction in cell viability at 10 nM after 72 hrs by ATPlite luminescence assay. Conditions: 0.01 µM. The method, boiled down:
as §1

For data set [25], the species on record is Homo sapiens. In words: Potentiation of doxorubicin-induced cytotoxicity in human differentiated primary mesothelioma cells assessed as increase in doxorubicin-induced reduction in cell viability at 10 nM after 24 hrs by LDH release assay. It is filed as functional, cell-based.
Data set [26] is filed under the species Homo sapiens. In words: Potentiation of doxorubicin-induced cytotoxicity in human differentiated primary glioblastoma cells assessed as increase in doxorubicin-induced reduction in cell viability at 10 nM after 24 hrs by LDH release assay. It is filed as functional, cell-based.
The species named for data set [27] is Homo sapiens. In words: Potentiation of doxorubicin-induced cytotoxicity in human differentiated primary mesothelioma cells assessed as increase in doxorubicin-induced reduction in cell viability at 10 nM after 72 hrs by ATPlite luminescence assay. Format: functional, cell-based. The method, boiled down: as §1
Data set [28] in a line: Cytotoxicity against human GSC at 10 nM after 24 hrs by LDH release assay. The conditions noted are these: 0.01 µM.
Data set [29] is filed under the species Homo sapiens. In words: Potentiation of doxorubicin-induced cytotoxicity in human differentiated primary glioblastoma cells assessed as increase in doxorubicin-induced reduction in cell viability at 10 nM after 72 hrs by ATPlite luminescence assay. It is filed as functional, cell-based. The method, boiled down: as §1
Data set [30] concerns the target T1, ATP-dependent translocase ABCB1. In words: Inhibition of MDR1 (unknown origin) expressed in MDCK cells assessed as increase in calcein-AM accumulation after 30 mins by calcein-AM dye based fluorescence assay. It is filed as cell-based. Conditions: read-out: EC50. A digest of the protocol: as §4
The species entered for data set [31] is Homo sapiens. In words: Induction of doxorubicin accumulation in P-gp knocked out human primary glioblastoma stem cells co-expressing CRISPR-Cas at 10 nM after 3 hrs by spectrofluorimetric analysis. It is filed as functional. A digest of the protocol: as §3

Calls of active or inactive are those of the source. The calls are words filed in the database; no cut-off is given here. A value given as a limit tells only on which side of the number the result lay.

T1 sequence (P08183 whole entry): as above
Multidrug resistance-associated protein 1, sequence (P33527 whole entry): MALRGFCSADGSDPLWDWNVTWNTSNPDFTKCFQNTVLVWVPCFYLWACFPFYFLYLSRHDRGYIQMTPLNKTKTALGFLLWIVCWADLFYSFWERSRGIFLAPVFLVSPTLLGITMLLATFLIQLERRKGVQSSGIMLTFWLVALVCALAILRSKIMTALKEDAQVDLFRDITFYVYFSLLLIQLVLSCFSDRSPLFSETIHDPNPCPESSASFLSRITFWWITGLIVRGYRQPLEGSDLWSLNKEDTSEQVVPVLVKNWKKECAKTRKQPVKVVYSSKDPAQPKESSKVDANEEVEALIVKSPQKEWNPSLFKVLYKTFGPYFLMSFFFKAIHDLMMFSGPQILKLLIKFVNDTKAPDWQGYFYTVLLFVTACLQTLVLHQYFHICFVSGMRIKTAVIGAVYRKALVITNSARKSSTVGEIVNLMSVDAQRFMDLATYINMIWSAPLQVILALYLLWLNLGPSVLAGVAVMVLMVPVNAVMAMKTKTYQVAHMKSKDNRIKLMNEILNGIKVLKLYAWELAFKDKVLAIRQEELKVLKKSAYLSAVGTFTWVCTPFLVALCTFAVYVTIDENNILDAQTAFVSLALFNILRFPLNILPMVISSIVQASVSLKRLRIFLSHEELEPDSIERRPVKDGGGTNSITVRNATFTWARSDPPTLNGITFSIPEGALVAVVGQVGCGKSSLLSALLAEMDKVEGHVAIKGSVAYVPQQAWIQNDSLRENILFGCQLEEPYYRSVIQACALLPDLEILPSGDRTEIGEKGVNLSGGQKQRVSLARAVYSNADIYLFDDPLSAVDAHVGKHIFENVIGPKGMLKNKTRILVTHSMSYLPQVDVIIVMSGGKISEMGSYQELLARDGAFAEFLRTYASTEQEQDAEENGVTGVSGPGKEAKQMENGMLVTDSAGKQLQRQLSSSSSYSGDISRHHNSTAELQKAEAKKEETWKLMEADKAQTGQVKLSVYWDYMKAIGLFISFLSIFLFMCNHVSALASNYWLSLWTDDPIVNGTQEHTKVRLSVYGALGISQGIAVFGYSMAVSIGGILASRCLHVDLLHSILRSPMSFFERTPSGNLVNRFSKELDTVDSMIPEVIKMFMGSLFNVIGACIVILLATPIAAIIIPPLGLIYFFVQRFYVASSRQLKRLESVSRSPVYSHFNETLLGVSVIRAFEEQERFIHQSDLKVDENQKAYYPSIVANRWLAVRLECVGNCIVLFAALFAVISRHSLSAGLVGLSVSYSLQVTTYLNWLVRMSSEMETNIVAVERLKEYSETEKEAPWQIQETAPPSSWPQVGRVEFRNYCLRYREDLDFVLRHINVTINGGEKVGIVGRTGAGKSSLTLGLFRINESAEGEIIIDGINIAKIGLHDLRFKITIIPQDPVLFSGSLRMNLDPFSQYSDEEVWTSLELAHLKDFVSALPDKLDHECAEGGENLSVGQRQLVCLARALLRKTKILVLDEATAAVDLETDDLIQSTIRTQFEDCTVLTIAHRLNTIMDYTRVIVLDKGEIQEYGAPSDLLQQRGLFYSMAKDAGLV

Take `COc1cc2c(cc1OC)CN(CCc1ccc(NC(=O)c3cccc4c(=O)c5cccc(OC)c5[nH]c34)cc1)CC2` [ELACRIDAR]: the “inhibition (INH)” value in data set [1], in [4], in [5], in data set [6], in [8] and in [11] was “Active” in each case. For the same compound, the result in the data set filed under Homo sapiens [2], in the data set filed under Homo sapiens [3], in the data set listed under Homo sapiens [7], in the data set filed under Homo sapiens [9], in the data set listed under Homo sapiens [10] and in the data set filed under Homo sapiens [12] was inactive.

By EC50 is commonly meant the concentration needed to bring the measured effect to its halfway point. A word on the efflux ratio: it is a quotient of directional permeabilities that is used to spot active efflux. On to `COc1cc2c(cc1OC)CN(Cc1ccc(-c3ccc(N(S(=O)(=O)c4ccccc4)S(=O)(=O)c4ccccc4)cc3)cc1)CC2`, for which the “inhibition (INH)” value in data set [13], in [15], in data set [18], in [19], in data set [22] and in data set [23] was “Active” in each case. Further, the “inhibition (INH)” value in data set [24], in [6] and in [11] was “Active” in each case. Also, the result in the data set filed under Homo sapiens [14], in the data set filed under Homo sapiens [3], in the data set filed under Homo sapiens [25], in the data set listed under Homo sapiens [26], in the data set listed under Homo sapiens [27] and in the data set filed under Homo sapiens [29] was inactive. For the same compound, the outcome in the data set listed under Homo sapiens [10] and in the data set filed under Homo sapiens [31] was inactive. Also, the values for the EC50 result in [16], in data set [20] and in data set [30] were “Not Active”, “Not Active” and 0.0153 µM, respectively. In addition, the Activity entry in [17] and in [28] was “Non-Toxic” throughout. Moreover, the efflux ratio in data set [21] was greater than 20.

(Values after ChEMBL document CHEMBL4411301, “Design, Biological Evaluation, and Molecular Modeling of Tetrahydroisoquinoline Derivatives: Discovery of A Potent P-Glycoprotein Ligand Overcoming Multidrug Resistance in Cancer Stem Cells” (J Med Chem, 2019).)
